Reference: paper PMC7616001 (Journal of medicinal chemistry, 2022)
“Also recorded” adds a separate entry of the source.

How the values were obtained:
[1] = tested on: mitochondria of HeLa cells; test: Metal content in isolated mitochondria, ICP-MS; format: cell-based, human; settings: 20 μM, 24 h
[2] = tested on: MEF-Bax/Bak^+/+ and MEF-Bax/Bak^−/− cell lines; test: Cytotoxicity in MEF-Bax/Bak+/+ versus MEF-Bax/Bak−/− cells; format: cell-based, murine
ROS level in HeLa cells = test: H2DCF-DA intracellular ROS assay; format: cell-based, human; settings: 10 μM, 1-8 h
Procedure, shortened: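 HeLa plated at 10 × 10^3 per well, grown overnight, then exposed to 10 μM test compound for 1, 2, 4 or 8 h. Washed with PBS and loaded with 10 μM H2DCF‑DA for 30 min. Washed again, phenol red‑free DMEM added, fluorescence read immediately. Three biological replicates.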

[3] = Stability in DMSO and aqueous media by 1H NMR; format: physicochemical; settings: up to 48 h
Procedure, shortened: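 About 2 mM test compound in DMSO-d6 was mixed with 666 mM NaCl in D2O to give 100 mM NaCl final in DMSO/D2O (85/15, v/v). 1H NMR spectra were recorded at regular intervals up to 48 h.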

[4] = tested on: zebrafish sub-intestinal venous plexus (SIVP) angiogenesis; test: Zebrafish SIVP angiogenesis model; format: in vivo, zebrafish (Danio rerio); settings: 20/30/40 μM from 26 hpf, imaged at 72 hpf
Procedure, shortened: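 Test compound stock 5 mM in DMSO, diluted in E3 to final 20, 30 or 40 μM; DMSO vehicle at 10 μL/mL E3. Four 26 hpf Tg(etv2:EGFP) embryos per 1 mL. Raised to 72 hpf at 28 °C for confocal analysis of the sub‑intestinal venous plexus.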

[5] = tested on: mitochondrial Ca^2+ level in HeLa cells; test: Mitochondrial Ca2+ level, Rhod-2 AM imaging; format: cell-based, human; settings: 20 μM
[6] = Reversible aquation and anation by 1H NMR; format: physicochemical; settings: DMSO/D2O without NaCl, within 10 min
Procedure, shortened: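 1H NMR in DMSO/D2O. At 10 min, 666 mM NaCl in D2O added to give 100 mM NaCl in DMSO/D2O (85:15 v/v). Spectra recorded at regular intervals up to 60 min.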

[7] = tested on: HO• radicals in HeLa cells; test: Flow cytometric quantification of hydroxyl radicals with HPF probe; format: cell-based, human; settings: 10 μM, 4 h
Procedure, shortened: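 HeLa seeded at 0.75 × 10^6 cells per six‑well plate well, grown overnight, then treated 4 h at 10 μM. Cells trypsinised, washed with ice‑cold PBS and spun at 1200 rpm, 5 min, 4 °C. Probe‑stained cells analysed by flow cytometry, approximately 20,000 cells per sample.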

A2780 = test: MTT assay, 72 h continuous exposure, A2780 cells; format: cell-based, human
Procedure, shortened: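 Ovarian lines grown in RPMI with 10% FBS and 1% penicillin/streptomycin; A2780Cis kept on 2 μM cisplatin 3 days each week. HeLa grown in DMEM with the same supplements. 3 × 10^3 cells/well, overnight, then serial dilutions of DMSO stocks (final DMSO ≤0.1%); cisplatin stock in PBS. 72 h continuous exposure, MTT 0.5 mg/mL 3 h, formazan in DMSO, A570 normalised to untreated. IC50 from curves; ≥3 independent experiments.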

[8] = tested on: acidic vesicular organelles in HeLa cells; test: Acridine orange assay; format: cell-based, human; settings: HeLa, 10, 20, 40 μM, 24 h
Procedure, shortened: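 HeLa cells in 35 mm dishes exposed to test compound at 10, 20 or 40 μM for 24 h, or rapamycin (1 μM, 24 h) as reference. Medium replaced with FBS-free medium containing 1 μM acridine orange for 25 min in the dark (37 °C, 5% CO2). Cells washed with PBS and overlaid with phenol red-free DMEM (4% FBS) for imaging.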

HeLa cells [9] = test: Intracellular distribution between nucleus and cytoplasm, ICP-MS; format: cell-based, human; settings: 10 μM, 24 h exposure
Procedure, shortened: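 5 × 10^6 HeLa per 100 mm plate, grown overnight. Exposed 24 h to 10 μM test compound, with 10 μM cisplatin as comparator. PBS‑washed, trypsinised, counted. Nuclear and cytoplasmic fractions isolated with a commercial kit. Protein measured by BCA assay, metal by ICP‑MS. Three experiments of ≥3 replicates.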

zebrafish embryos = test: Zebrafish embryo toxicity and viability analysis; format: in vivo, zebrafish (Danio rerio)
Procedure, shortened: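 Wild‑type embryos, ten per 5 mL E3. Test compound at final 20, 30 or 40 μM, diluted from a 5 mM DMSO stock; DMSO vehicle at 10 μL/mL. Exposure from 26 hpf to 72 hpf at 28 °C, then scored for viability and morphology.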

HeLa cells [10] = test: Whole cell uptake by ICP-MS; format: cell-based, human; settings: 10 μM
Procedure, shortened: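 2 × 10^6 cells per 60 mm plate, grown overnight. Incubated 4 h in fresh medium containing 10 μM test compound. Washed three times with PBS, detached with trypsin and counted for per‑cell metal uptake.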

Cyclic voltammetry = format: physicochemical; settings: acetonitrile, 0.1 M NEt4BF4
[11] = Octanol-water partition coefficient, shake-flask method; format: physicochemical; settings: 100 mM NaCl, 37 °C, Ru by ICP-MS
Procedure, shortened: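 Shake‑flask partition. Octanol‑saturated water and water‑saturated octanol prepared beforehand by shaking a 1:1 octanol/water mixture for 24 h, then separating the layers.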

For `Cc1ccc(C(C)C)cc1.O=C(C=C([O-])C(F)(F)F)[c-]1cccc1.[Cl-].[Fe+2].[Ru+2].c1cc[cH-]c1` [Compound 1, [(η^6-p-cymene)Ru(1,1,1-trifluoro-4-oxo-4-ferrocenyl-but-2-en-2-olate)Cl]], the “Ru in mitochondria relative to Pt in mitochondria of cisplatin-treated cells” value [1] was ~ 4 fold, the “IC50 in MEF-Bax/Bak^−/− compared to MEF-Bax/Bak^+/+ cells” value [2] was “statistically similar” and the “intracellular ROS level (H2DCF-DA)” value (ROS level in HeLa cells) was “significant increase in ROS”. For the same compound, the “stability in DMSO” value [3] was “no change was detected in the ^1H NMR spectrum up to 48 h”, the “stability in DMSO-d6/D2O containing 100 mM NaCl” value [3] was “no significant spectral changes were observed up to 48 h” and the “effect on SIVP angiogenesis (SIVP area, number of compartments)” value [4] was “dose-dependent antiangiogenic effects”. For the same compound, the “increase in mitochondrial Ca^2+ level compared to untreated control” value [5] was ~ 5 fold, the fraction aquated [6] was ~ 95% and the “level of HO• radicals relative to untreated control” value [7] was ~ 7 fold. The “fold more potent compared to Ru1, Ru3 and Ru4” value (A2780; A2780 cells) was 3−18 fold, the IC50 (A2780; read-out: IC50 A2780, 72 h continuous exposure, MTT assay) was 2500 ± 300 nM and the acidic vesicular organelles [8] was “did not cause formation and promotion of acidic vesicular organelles”. The “metal content in nuclear fraction relative to cytoplasmic fraction” value (HeLa cells [9]) was ~ 2.5 times, the “morphology / visible toxic effects on embryos” value (zebrafish embryos; 72 hpf, up to 40 μM) was “morphologically indistinguishable from untreated control embryos; also recorded: did not show any visible toxic effects” and the “animal viability at 72 hpf” value (zebrafish embryos; treated at 26 hpf, even at 40 μM dose) was 100%. The “fold higher accumulation than 3” value (HeLa cells [10]; 4 h) was 3.5 fold, the “times lower cellular accumulation compared to 4” value (HeLa cells [10]; 4 h) was 1.6 times and the whole cell uptake (HeLa cells [10]; 4 h) was 57 ± 9.7 pmol/10^6 cells. The whole cell uptake (HeLa cells [10]; 4 h exposure) was 57.0 ± 9.7 picomole Ru/10^6 cells, the “oxidation potential (vs Fc^+/0)” value (Cyclic voltammetry) was 321 mV and the “log P” value [11] was 1.1 ± 0.1.
